# Assay results as given in publication PMC6039199 (Clinical and Translational Science, 2018).
# Where “and” joins values, the source holds several entries; their conditions need not be identical. Equal entries are not always repeated. Entries after “also recorded” stand apart in the source; their conditions may differ. Where two headings read alike, the source gives them in different places. Marks after values point to notes of the source that are not given here.
# Columns and labels:
# [1] = assay type: in vivo, human; settings: for AUCinf(dn), adjusted least squares geometric mean: N = 8, mixed-effects model; for t1/2 / half-life: arithmetic mean ± SD
# Summary of the method: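 In period 1, after an overnight fast of at least 8 h, subjects received 15 mg oral unlabeled drug. A 100 μg 14C i.v. microdose (~400 nCi) was infused over ~5 min, ending 1 h post oral dose. Plasma 14C drug was measured by HPLC-AMS and unlabeled drug by HPLC-MS/MS (LLOQ 0.5 ng/mL). Noncompartmental AUClast used linear-log trapezoids and AUCinf = AUClast + Clast*/kel, normalized to the actual dose. F = ratio of adjusted geometric means, from a mixed-effects model on ln AUCinf with 90% CI.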
# [2] = dose range of 0.5–300 mg, fasting state; cited from earlier work
# [3] = dogs; cited from earlier work
# Caco‐2 cells = settings: cited from earlier work
# [4] = rats; cited from earlier work
# [5] = Safety and tolerability assessments in the microtracer study; assay type: in vivo, human; settings: for Adverse events: N = 8
# Summary of the method: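 Eight healthy adult men, fasted at least 8 h overnight, received the test compound orally plus an i.v. 14C microtracer (period 1), then oral unlabeled drug plus oral 14C microtracer (period 2). Monitoring covered adverse events, vital signs, ECGs and laboratory tests from screening through the study. A telephone follow-up for adverse events was made 14 ± 3 days after the last dose.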
# [6] = ref data on file; cited from earlier work
# [7] = assay type: in vivo, human; settings: for 14C_Total(dn) (14C_Total in dpm/radioactivity dose in dpm), geometric mean: N = 6; for 14C-Total urinary excretion: mean (%CV)
# Summary of the method: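 Period 1 was the i.v. 14C microdose. In period 2, after at least 11 days washout and a fast of at least 8 h, subjects took 15 mg oral unlabeled drug (three 5-mg tablets), then a 100 μg oral 14C solution (~400 nCi) with ~240 mL water. Urine 0–96 h was assayed for 14C by AMS, summed as concentration × volume, then normalized to the administered dpm. That dose came from LSC of the solution and syringe weight. Fa = oral/i.v. geometric mean ratio, plus a mixed-effects model using all data.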
# [8] = cited from earlier work
# [9] = 15 mg oral unlabeled, dose-normalized to 1 mg, geometric mean (geometric %CV)
# [10] = 100 μg i.v. 14C, geometric mean (geometric %CV)
compound,measurement,setting,value
CCOc1ccc(Cc2cc([C@]34OC[C@](CO)(O3)[C@@H](O)[C@H](O)[C@H]4O)ccc2Cl)cc1 [ertugliflozin],"AUCinf(dn), adjusted least squares geometric mean",[1]; 15 mg oral unlabeled (Test),93.16 ng·h/mL/mg
same,Time quantifiable in plasma postdose,"[1]; 15 mg oral unlabeled, HPLC-MS/MS, LLOQ 0.5 ng/mL",72 h
same,t1/2,"[1]; 15 mg oral unlabeled, listed as Unlabeled ertugliflozin",14.04 ± 2.17 h
same,AUCinf(dn),[1]; [9],93.16 (13) ng·h/mL/mg
same,Cmax(dn),[1]; [9],17.09 (14) ng/mL/mg
same,CL/F,"[1]; 15 mg oral unlabeled, geometric mean (geometric %CV)",178.7 mL/min
same,Permeability classification,[1]; based on F and Fa ∼100%,highly permeable
same,Vd,"[1]; human, plasma, iv, 100 ug",85.5 L
same,clearance,"[1]; human, plasma, iv, 100 ug",187 mL/min
same,half-life,"[1]; human, plasma, iv, 100 ug, t1/2, 100 μg i.v. 14C",8.1 h
same,AUC(0-inf),"[1]; human, plasma, po, 15 mg",1400 ng·h/mL
same,AUC(0-t),"[1]; human, plasma, po, 15 mg",1380 ng·h/mL
same,Cmax,"[1]; human, plasma, po, 15 mg",256 ng/mL
same,Vd/F,"[1]; human, plasma, po, 15 mg",215 L
same,half-life,"[1]; human, plasma, po, 15 mg, t1/2, 15 mg oral unlabeled",14 h
same,Absolute oral bioavailability F: Ratio (Test/Reference) of adjusted means,"[1]; oral 15 mg vs i.v. 14C 100 μg, fasted, N = 8",105% and 104.73%
same,Dose proportionality in exposure (AUC and Cmax),[2],dose proportionality in exposure
same,Estimated Fa,[3],~100%
same,BA/AB ratio,Caco‐2 cells; Caco-2,2.1
same,Permeability coefficient,Caco‐2 cells; apical (A) to basolateral (B) direction,4.1 ×10⁻⁶ cm/s
same,Estimated Fa,[4],~75%
same,Tolerability,"[5]; following i.v. and oral administration, healthy men",well tolerated
same,Adverse events,[5]; period 1 (i.v. administration),Three subjects experienced three AEs (back pain and two episodes of headache)
same,Adverse events,[5]; period 2 (oral administration),one subject experienced one AE (nasal congestion)
same,Solubility classification,[6],highly soluble
same,Solubility of 15 mg in 250 mL aqueous media,[6],completely soluble
same,"Fraction absorbed Fa: geometric mean ratio (90% CI), mixed-effects model",[7]; all available data (N = 8 oral; N = 6 i.v.),110%
same,Oral absorption,[7]; fasted conditions,complete; also recorded: completely absorbed
same,"14C_Total(dn) (14C_Total in dpm/radioactivity dose in dpm), geometric mean","[7]; oral (Test, period 2), urine 0–96 h",0.432
same,Fraction absorbed Fa: ratio (Test/Reference) of geometric means,"[7]; six subjects with complete urine data for both treatments, fasted",111% and 110.71%
same,Principal biotransformation pathway,[8]; humans,glucuronidation
same,Renal excretion of unchanged ertugliflozin,"[8]; single 25-mg oral 14C dose, healthy male subjects",1.5%
same,Human fraction of dose absorbed (Fa) from mean urinary 14C recovery,[8]; single 25-mg oral 14C dose,at least 50%
^14C‐ertugliflozin,"AUCinf(dn), adjusted least squares geometric mean",[1]; 100 μg i.v. 14C (Reference),88.96 ng·h/mL/mg
same,AUCinf,"[1]; 100 μg i.v. 14C microdose, period 1, N = 8, geometric mean (geometric %CV)",8.477 (15) ng·h/mL
same,Time quantifiable in plasma postdose,"[1]; 100 μg i.v. 14C microdose, HPLC-AMS, LLOQ 20.4 pg/mL",~24 h
same,Tmax,"[1]; 100 μg i.v. 14C, 5-min infusion, relative to infusion start, median (range)",0.083 (0.083–0.100) h
same,t1/2,[1]; 100 μg i.v. 14C,8.098 ± 2.248 h
same,Cmax(dn),"[1]; 100 μg i.v. 14C, dose-normalized to 1 mg, geometric mean (geometric %CV)",89.34 ^b (32) ng/mL/mg
same,AUClast,[1]; [10],7.859 (14) ng·h/mL
same,CL,[1]; [10],187.2 (15) mL/min
same,Cmax,[1]; [10],8.514 (32) ng/mL
same,Vss,[1]; [10],85.53 (15) L
same,"14C_Total(dn) (14C_Total in dpm/radioactivity dose in dpm), geometric mean","[7]; i.v. 100 μg 14C (Reference, period 1), urine",0.390
same,14C-Total urinary excretion,"[7]; i.v. 100 μg 14C, period 1, N = 6","319,000 (19) dpm and 319,000 dpm"
same,Total 14C in urine as percent of administered dose (% 14C_Total),[7]; i.v. administration,39%
same,14C-Total urinary excretion,"[7]; oral 100 μg 14C, period 2, N = 8","320,400 (10) dpm and 320,400 dpm"
same,Total 14C in urine as percent of administered dose (% 14C_Total),[7]; oral administration,44%
